Shown are actives, neighbours in structure and some others; about 3.7% of the full set was active somewhere.
MC4R antag cAMP: blocks human MC4R cAMP signaling. P32245. MC4R-expressing cells, MTII-stimulated cAMP, LANCE TR-FRET. inhibition, % at 6.5 µM. hit rate 0.48% among 360,000;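 active = inhibition above its plate's cutoff, the mean of tested wells on that plate plus 3 SD, cut at about 29% in these data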;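 note: 0% = Melanotan II alone and 100% = Melanotan II plus saturating MCL0020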
Target sequence (P32245 whole entry, looked up): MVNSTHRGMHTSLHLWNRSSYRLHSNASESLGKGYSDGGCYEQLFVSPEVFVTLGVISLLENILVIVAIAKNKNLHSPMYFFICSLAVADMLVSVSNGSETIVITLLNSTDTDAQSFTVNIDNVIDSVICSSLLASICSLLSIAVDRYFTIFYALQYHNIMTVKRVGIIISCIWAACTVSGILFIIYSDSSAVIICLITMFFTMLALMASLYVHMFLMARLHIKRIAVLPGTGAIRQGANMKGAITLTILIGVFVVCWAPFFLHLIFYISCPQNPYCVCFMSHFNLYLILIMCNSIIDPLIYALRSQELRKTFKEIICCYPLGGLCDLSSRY
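system = U2OS cells with stable human MC4R expression | also added = Melanotan II challenge after compound preincubation | dosing = one concentration, 6.5 µM nominal | incubation = compound 30 min, challenge 1 h, detection 1 h | measured by = TR-FRET with Eu-cAMP and labeled anti-cAMP, 671 nm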
Granule exo inh: lytic granule exocytosis inhibition; TALL-104 LAMP-1 surface exposure, flow cytometry; cells stimulated with thapsigargin and PMA; inhibition, % at 10 µM; hit rate 0.66% among 360,000; AID 651702;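 active = inhibition above about 55%, limit read from the data; inconclusive = no clear call, values can overlap the other calls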
Myeloid diff MLP: promotes myeloid progenitor differentiation | hit rate 1% among 360,000 | AID 624256 | ER-HoxA9 myeloid progenitors, lysozyme-GFP differentiation, flow cytometry | calls only at 10 µM;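 active = normalized GFP-positive differentiation at or above the plate's own cutoff, the solvent-only control mean plus 3 SD; inconclusive = no clear call, values can overlap the other calls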;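 note: cells exposed to compound for four days before flow analysis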
MC4R barr agon: agonists of human melanocortin 4 receptor (MC4R) beta-arrestin | P32245 | U2OS MC4R beta-arrestin complementation, luminescence; percent of melanotan II response, DMSO zero | activation, % at 8.9 µM | hit rate 0.98% among 360,000 | AID 540308;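 active = activation above a per-plate cutoff, the mean activation of sample wells on that plate plus 3 SD, cut at about 8% in these data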
EBI2 antag: antagonists of human EBI2 receptor. EBI2 beta-arrestin recruitment, luminescence, 7a,25-OHC stimulated. inhibition, % at 5 µM. P32249. hit rate 0.81% among 360,000. AID 651636; in the data active = inhibition above about 38%;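 note: enzyme fragment complementation signal reports receptor beta-arrestin coupling in cells; 0% = agonist plus DMSO wells and 100% = wells without agonist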
Granule exo CP1: blocks lytic granule exocytosis | shares compounds with Granule exo inh | hit rate 11% among 1,500 | inhibition, % at 10 µM | TALL-104 cells, LAMP-1 externalization, flow cytometry; stimulated with PMA plus thapsigargin; in the data active = inhibition above about 60%;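 note: 0% = stimulated vehicle wells and 100% = unstimulated wells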
* = called active by the depositor; i = inactive; ? = inconclusive; . = not tested or not shown; + = active, no number.

SMILES	MC4R antag cAMP	Granule exo inh	Myeloid diff MLP	MC4R barr agon	EBI2 antag	Granule exo CP1
CN1CCC/C1=C1/C(=O)N(c2ccccc2)N=C1NC(=O)Nc1cccc(Cl)c1	26	-3	i	1	8	.
O=C(NC1=C(Nc2ccc(F)cc2)C(=O)c2ccccc2C1=O)c1ccc(Cl)cc1	-3	-2	i	-2	-3	.
COc1cccc(OCC(=O)NNC(=O)c2ccc3ccccc3c2)c1	6	0	i	-1	26	.
Cc1ccc(-c2nc(CN(C)Cc3cccc4cnccc34)c(C)o2)s1	0	-5	i	1	-4	.
COc1cccc(CN(C)C(=O)c2ccc(Oc3ccccc3)cc2)c1OC	-4	73*	i	0	9	27
N=c1c(C(=O)NCc2ccco2)cc2c(=O)n3ccccc3nc2n1Cc1ccccc1	-1	6	i	1	2	.
OC(c1ccccc1)c1ncc(-c2ccccc2F)[nH]1 (stereo not given)	14	-3	i	-2	-5	.
CC(C)(C)OC(=O)NCCCC[C@H](NC(=O)c1nc[nH]c1C(=O)NCC(=O)OCc1ccccc1)C(=O)OC(C)(C)C	6	-2	i	-1	18	.
COc1ccc(COc2ccc3ccc(=O)oc3c2)cc1	2	86*	i	1	-1	-14
O=[N+]([O-])c1cccc(-c2cc(-c3cc(Br)ccc3O)[nH]n2)c1	2	100*	.	1	16	99*
CCOc1cccc(CN2CCCC(C(=O)c3cc(Cl)ccc3OC)C2)c1O (stereo not given)	-6	80*	i	2	11	-9
Cc1nc2ccc(C(=O)N3c4ccccc4N=C(c4ccc5c(c4)OCO5)C3C(=O)NCc3ccccc3)cc2[nH]1 (stereo not given)	.	8	i	.	2	.
CCOc1ccc(C(=O)CCN2CCCCCC2)cc1	12	101*	i	-4	-1	64*
CN(C)S(=O)(=O)c1cccc(NC(=O)c2ccc(COc3ccccc3)cc2)c1	11	58*	i	1	-8	10
Cc1ccc(C)c(S(=O)(=O)N2CCN(c3nc(-c4cccnc4)nc4ccccc34)CC2)c1	22	-1	i	-1	1	.
CCC(C)Sc1nc2c(cnn2-c2ccc(C)cc2)c(=O)[nH]1 (stereo not given)	-5	-2	i	-1	7	.
Cc1cc(C)c2nc(C)cc(N/N=C/c3ccc(O)cc3)c2c1	7	87*	?	2	-4	101*
CC(=O)N1c2ccc(C)cc2C(c2ccccc2)CC1C (stereo not given)	1	80*	i	0	7	-10
CN1CC(O)(C(O)C(O)C(O)CO)SC1=S (stereo not given)	-2	1	i	0	-11	.
CC1CCCC(NC(=O)COC(=O)COc2ccc(Br)cc2)C1C (stereo not given)	13	-2	i	5	-6	.
O=c1[nH]c(NCCO)nnc1Cc1ccccc1	1	5	i	-2	-12	.
Cc1cccc(COCC(CC(C)C)N2CCN(C(=O)c3ccc(C(C)(C)C)cc3)CCC2=O)c1 (stereo not given)	17	66*	i	-1	15	-4
CCCOc1ccc(C(=O)CCN2CCCCC2)cc1	8	22	i	0	-1	.
Cc1ccc(NC(=O)Cn2ncn3c(cc4ccccc43)c2=O)cc1F	6	106*	i	-2	3	-15
Cn1c(=O)c(N)c2c3c(c(Br)ccc31)C(=O)c1ccccc1-2	-16	86*	i	-2	0	68*
SMILES	MC4R antag cAMP	Granule exo inh	Myeloid diff MLP	MC4R barr agon	EBI2 antag	Granule exo CP1
CC(C)C[C@H]1CNC(=O)C(=O)N1C[C@H]1CCCN1C[C@H](CC(C)C)N1C[C@H](CC(C)C)N(CCc2ccccc2)C(=O)C1=O	.	-1	i	.	-5	.
COc1cc(CNC(C)c2ccccc2)cc(Br)c1OCc1ccc(F)cc1 (stereo not given)	0	65*	i	5	10	-13
CCOC(=O)N1CCC(NC(=O)C2CCCN(Cc3nc(-c4ccc(CC)cc4)oc3C)C2)CC1 (stereo not given)	-6	62*	?	2	-16	-3
CCOc1cccc(CN2CCCC(N3CCN(c4cccc(Cl)c4)CC3)C2)c1O (stereo not given)	2	66*	i	0	10	-10
Cc1ccc(Nc2nc(-c3ccc(S(=O)(=O)N4CCCC4)cc3)cs2)cc1C	14	3	i	0	34	.
Cc1ccc(Nc2nc(C(=O)N3CCC(C(=O)NCc4ccccc4)CC3)cs2)cc1	9	65*	i	-3	21	-4
COc1ccc(CN(CCCn2cnc3c(OC)ncnc32)CCCn2cnc3c(OC)ncnc32)cc1	8	4	i	-2	-3	.
CN(Cc1cccc(F)c1)C(=O)c1cccc(S(=O)(=O)N2CCN(Cc3ccccc3)CC2)c1	1	2	i	-2	5	.
O=C(c1[nH]c(C(F)(F)F)nc1-c1ccccc1)N1CCC2(CC1)C(=O)NCN2c1ccccc1	.	-1	i	.	-4	.
CCOc1ccc(S(=O)(=O)N2CCCC(C(=O)Nc3cccc(C)c3)C2)cc1 (stereo not given)	3	63*	i	-2	-11	-13
O=C(Nc1nc2ccccc2s1)c1ccc([N+](=O)[O-])o1	8	11	i	-3	8	.
Cc1cc(NC(=O)CCCS(=O)(=O)c2nc(-c3cccs3)cc(C(F)(F)F)n2)no1	-18	61*	.	-3	-10	18
CN1Cc2c(N3CCOCC3)nc3sc(C(=O)c4ccc(Br)cc4)c(N)c3c2CC1(C)C	10	61*	i	7	16	75*
CCN(CC)CCC(=O)N1C/C(=C/c2ccccc2)C(=O)/C(=C\c2ccccc2)C1	7	79*	?	-3	52*	30
c1ccc(C2=NOC(c3nnc(-c4ccccc4)o3)C2)cc1 (stereo not given)	20	91*	i	0	-5	-13
COc1cccc(NC(=O)c2sc3nc(N4CCOCC4)c4c(c3c2N)CCCC4)c1	0	69*	?	1	15	-16
CC(=O)Nc1cc(-c2ccccc2F)cn2c(-c3ccccc3)cnc12	10	79*	i	8.3*	25	94*
O=C(Nc1cccc([N+](=O)[O-])c1)c1ccccc1	2	-2	i	3	-1	.
COc1cc2c(cc1OC)[C@@H]1Cc3cc4c(cc3[C@H](C2)N1C)OCO4	10	79*	i	-1	-17	-14
CCC1Sc2ccc(S(=O)(=O)N3CCN(c4ccccc4)CC3)cc2NC1=O (stereo not given)	4	71*	i	2	-10	-11
O=C1CCC[C@@H]2C[C@@]3(C[C@@H]4CCN1[C@H]24)Nc1cc(Cl)ccc1NC3=NC1CCCCC1	20	76*	i	0	-10	-12
O=C1CCC2CCCCC2(O)O1 (stereo not given)	1	64*	i	-1	-15	-3
N#CC1C(=O)c2ccccc2C1c1ccccc1 (stereo not given)	-1	64*	?	-2	-85	-14
